From PubChem
V1aR counter: V1a receptor agonism, counter-screen for OXTR agonists; CHO-V1R cells, Fluo-8 calcium fluorescence, agonist mode; 0% DMSO, 100% 3 nM vasopressin; activation, % at 3 µM; 320,000 tested, 0.25% active;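 active = activation above the mean activation of all tested compounds plus 3 SD, per screening run, cut at about 20% in these data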;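 also: signal is peak over basal fluorescence ratio across a 100 second FLIPR read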
M4 PAM: potentiates acetylcholine response at human M4 receptor; CHO-K1 hM4/Gqi5, Fluo-8 calcium fluorescence, ACh EC20; 0% = ACh EC20, 100% = maximal ACh; activation, % at 3 µM; 360,000 tested, 0.4% active; AID 624126;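 active = activation above its plate's cutoff, the mean activation of sample wells plus 3 SD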
CHRM4 agonist: CHRM4 agonism in calcium assay; CHO-K1 hM4/Gqi5, Fluo-8 calcium fluorescence; vehicle 0%, full acetylcholine response 100%; 360,000 tested, 0.14% active; activation, % at 3 µM;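 active = activation above the run mean over all test wells plus 3 SD, cut at about 32% in these data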;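 also: peak over basal fluorescence ratio per well then scaled between controls; 0% = DMSO wells and 100% = acetylcholine at EC100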
OXTR ag: human OXTR agonism | P30559 | CHO-OTR cells, Fluo-8 calcium fluorescence; normalized: DMSO 0%, oxytocin 100% | activation, % at 3 µM | 320,000 tested, 0.32% active | AID 2435;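 active = activation above the mean of all tested compounds plus 3 SD, cutoff set per screening run, cut at about 20% in these data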;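 also: peak over basal fluorescence ratio from a 100 s FLIPR kinetic read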
Target sequence (P30559 whole entry, looked up): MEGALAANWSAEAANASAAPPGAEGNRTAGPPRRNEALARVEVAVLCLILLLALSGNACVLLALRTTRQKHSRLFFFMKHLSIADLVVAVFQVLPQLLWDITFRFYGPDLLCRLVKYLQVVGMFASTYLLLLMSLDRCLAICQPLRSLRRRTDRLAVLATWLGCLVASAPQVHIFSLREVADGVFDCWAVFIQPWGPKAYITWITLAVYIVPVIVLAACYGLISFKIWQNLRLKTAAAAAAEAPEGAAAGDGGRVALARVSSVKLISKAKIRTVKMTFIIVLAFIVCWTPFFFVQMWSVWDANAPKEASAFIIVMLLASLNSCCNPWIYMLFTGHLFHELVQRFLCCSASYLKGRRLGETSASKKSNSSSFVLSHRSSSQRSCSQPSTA
M4 antag: CHRM4 antagonism in calcium assay; P08173; CHO-hM4 cells, ACh EC80, Fluo-8 calcium fluorescence; inhibition, % at 3 µM; 360,000 tested, 0.73% active;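 active = inhibition above its plate's cutoff, the mean inhibition of sample wells plus 3 SD, cut at about 27% in these data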;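 also: 0% = acetylcholine EC80 with DMSO and 100% = DMSO without agonist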
OXTR potentiate: human OXTR potentiation; P30559; CHO-OTR cells, Fluo-8 calcium fluorescence, potentiator mode; 0% = oxytocin EC15, 100% = EC100; activation, % at 3 µM; 320,000 tested, 0.061% active;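 active = activation above that plate's cutoff, the mean activation of tested compounds plus 3 SD, cut at about 6.6% in these data, passing the limit was not always enough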;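 also: 100% uses oxytocin at 75 nM as the full agonist control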
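Replication – single well per compound, singlicate · Assay system – CHO cell line stably expressing human OTR · Timing – 6 min pre-incubation, 100 s read · Measure – normalized max/min fluorescence ratio, % activation · Doses – 3.0 µM, one dose · Detection – Fluo-8 calcium dye fluorescence · Probe or stimulus – oxytocin near EC15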
* = called active by the depositor; . = not tested or not shown. An excerpt weighted towards active compounds, which were near 1.5% of everything screened.

SMILES	V1aR counter	M4 PAM	CHRM4 agonist	OXTR ag	M4 antag	OXTR potentiate
OC(c1ccccc1)(c1ccc(Cl)cc1)C1CN2CCC1CC2 (stereo unspecified)	0.8	-55.4	8.6	0.5	44.3*	-3.3
[N-]=[N+]=NCCN1CCC(O)CCC1=O (stereo unspecified)	1.3	5.0	-0.4	0.4	-17.1	2.5
S=C1NCCN1	0.5	-10.9	0.9	-0.7	30.3*	-5.8
CCOC(=O)[C@]12Cc3cc(C)ccc3[C@H]1N(C(C)C)C(=O)c1ccccc12	.	20.3	-2.0	.	-8.5	.
CCCCNC(C)Cc1ccccc1 (stereo unspecified)	1.2	-0.6	1.4	0.9	-7.3	-8.7
CCCn1ncc(CN2CCCC(C(=O)c3cccc(OC)c3)C2)c1C (stereo unspecified)	0.4	-23.2	1.3	1.0	55.5*	-3.3
COc1ccc(-n2nnnc2C(CCc2ccccc2)N2CCC(n3c(=O)[nH]c4ccccc43)CC2)cc1 (stereo unspecified)	.	-7.5	16.7	.	10.1	.
CC(C)C(O)(C(=O)OCC1=CCN2CCC(O)C12)C(C)O (stereo unspecified)	.	-2.8	0.8	.	1.7	.
COC(=O)C1=C(c2ccc(-c3ccccc3)c(F)c2)C[C@@H]2CC[C@H]1N2C(=O)NCCCOC(C)C	2.8	-2.1	10.3	0.3	-7.1	-3.6
OC(Cc1ccccc1)(c1ccccc1)C1CN2CCC1CC2 (stereo unspecified)	0.5	-24.4	1.4	5.1	84.9*	2.5
O=P(Oc1ccccc1)(N1CCOCC1)N1CCOCC1	.	15.5*	0.8	.	-10.5	.
COc1ccccc1CCNC1C2CC3CC(C2)CC1C3 (stereo unspecified)	0.9	-14.5	1.1	1.8	31.6*	-2.0
CC(=O)c1cn(Cc2ccccc2C#N)c2ccccc12	11.4	-22.4	22.3	15.2	28.8*	-11.8
COC(=O)C1=C(c2ccccc2)C[C@@H]2CC[C@H]1N2C(=O)NCc1ccc(C(F)(F)F)cc1	-0.1	-10.0	1.4	-0.9	1.3	-8.0
O=C(c1ccc(F)c([N+](=O)[O-])c1)N1CC2CC(C1)c1cccc(=O)n1C2 (stereo unspecified)	0.1	3.1	-0.4	1.0	2.2	-0.7
CC(C)[N+](C)(CCC(C(N)=O)(c1ccccc1)c1ccccc1)C(C)C	1.6	-18.0	-0.2	0.9	99.7*	-4.2
CCCCCCC(Cl)(Cn1ccnc1)c1ccccc1 (stereo unspecified)	-2.5	-25.6	-1.6	-2.3	13.8	-9.5
CCN(CC)CCC(=O)O[C@H]1CC[C@]2(C)C3CC[C@@]4(C)C(CC[C@]4(C)O)C3CC[C@H]2C1 (stereo partly specified)	12.5	-10.5	29.5	18.1	27.7*	-9.2
CC(CC(C#N)(c1ccccc1)c1ccccc1)N(C)C (stereo unspecified)	0.7	-16.8	1.1	0.8	90.6*	-0.8
CN1CCN(c2ccc([N+](=O)[O-])c(N)c2)CC1	2.1	0.8	1.0	-0.1	-12.0	-5.1
COC(=O)C1=C(c2ccc(C(C)=O)cc2)C[C@@H]2CC[C@H]1N2C(=O)NCc1ccc(C(F)(F)F)cc1	33.0*	-6.2	35.6*	44.6*	2.2	-9.8
CC(C)C(=O)c1cn(Cc2ccccc2C#N)c2ccccc12	-0.4	-0.4	-0.5	-1.4	-1.0	2.9
COc1ccccc1CCNC1CCC(C)CC1 (stereo unspecified)	-0.3	-10.6	0.5	-0.1	11.7	-0.9
O=C(c1cc(F)ccc1F)C1CCCN(Cc2cccc(Cl)c2)C1 (stereo unspecified)	-1.3	-12.3	-1.9	-1.9	0.0	-6.5
Cc1nn(Cc2ccc(Cl)cc2Cl)c(Cl)c1C(=O)O	-0.1	21.1*	2.2	-0.8	-12.2	-10.9
SMILES	V1aR counter	M4 PAM	CHRM4 agonist	OXTR ag	M4 antag	OXTR potentiate
O=[N+]([O-])c1ccc(-[n+]2c(-c3ccccc3)cc(-c3ccccc3)cc2-c2ccccc2)cc1	-0.1	-9.5	0.5	-0.2	39.6*	-1.9
CN[C@@H]1C[C@@H](c2ccc(Cl)c(Cl)c2)c2ccccc21	15.6	.	.	27.8*	.	-4.1
c1ccc(C2CN3CCC2CC3)cc1 (stereo unspecified)	0.1	-12.7	0.0	-0.9	10.8	-7.6
O=C(c1cc(F)ccc1F)C1CCCN(CCCc2ccccc2)C1 (stereo unspecified)	-0.5	-16.8	-0.2	-1.1	31.6*	3.3
CC(C)(C)c1cc([N+](=O)[O-])cc(C(C)(C)C)c1O	5.4	.	.	3.7	.	-10.9
OCC[N+]12CCC(CC1)C(C(O)(c1ccccc1)c1ccccc1)C2 (stereo unspecified)	0.9	-33.4	-0.3	-0.3	-2.8	-1.6
N#CC(C#N)=NNc1ccc(-n2ccc(C(F)(F)F)n2)cc1	14.1	-2.6	15.5	24.4*	8.0	-20.7
COc1ccc(-n2c(O)c(/C=C/C=Nc3ccccc3)c(=O)[nH]c2=O)cc1	43.0*	-9.4	24.3	80.3*	15.3	-14.9
CN1C(=O)N(C)C(=O)C2(Cc3cc(NC(=O)c4ccc(F)cc4)ccc3N3CCCC32)C1=O (stereo unspecified)	-0.5	4.0	1.0	-1.3	2.9	-3.8
CCN1/C(=C\C=C\C2=[N+](CC)c3ccccc3C2(C)C)C(C)(C)c2ccccc21	459.4*	-20.5	251.6*	443.4*	91.7*	-24.2
O=c1[nH]c(=O)n(-c2ccccc2)c(O)c1/C=C/C=Nc1ccccc1	12.9	1.8	5.5	16.1	-4.0	-7.8
Oc1ccc(-[n+]2c(-c3ccccc3)cc(-c3ccccc3)cc2-c2ccccc2)cc1	0.5	-11.6	3.1	-1.0	54.2*	-1.6
CCOC(=O)[C@]12Cc3cc(C)ccc3[C@H]1N(C1CCCCC1)C(=O)c1cc(OC)ccc12	.	-2.3	0.6	.	64.6*	.
CCC1CN1P1(=O)OCC(C)([N+](=O)[O-])CO1 (stereo unspecified)	.	0.0	0.8	.	-9.5	.
O=C(CCN1CC1)OCCOC(=O)CCN1CC1	.	-2.7	0.6	.	3.5	.
CCCn1cc(CN2CCCC(C(=O)c3cccc(OC)c3)C2)c(C)n1 (stereo unspecified)	1.3	-12.3	2.1	1.8	-3.7	-5.7
O=C([O-])c1ccc(-[n+]2c(-c3ccccc3)cc(-c3ccccc3)cc2-c2ccccc2)cc1	0.6	-5.6	0.9	0.5	21.4	-7.5
